Screening results deposited in PubChem BioAssay by The Scripps Research Institute Molecular Screening Center.
CHRM4 antagonist – antagonists of human muscarinic M4 receptor (CHRM4); P08173; CHO-hM4 cells, ACh EC80, Fluo-8 calcium fluorescence; inhibition, % at 3 µM; hit rate 0.73% among 360,000; AID 624125;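 active = inhibition above its plate's cutoff, the mean inhibition of sample wells plus 3 SD, cut at about 27% in these data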;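 also: 0% = acetylcholine EC80 with DMSO and 100% = DMSO without agonist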
Target sequence (P08173 whole entry, looked up): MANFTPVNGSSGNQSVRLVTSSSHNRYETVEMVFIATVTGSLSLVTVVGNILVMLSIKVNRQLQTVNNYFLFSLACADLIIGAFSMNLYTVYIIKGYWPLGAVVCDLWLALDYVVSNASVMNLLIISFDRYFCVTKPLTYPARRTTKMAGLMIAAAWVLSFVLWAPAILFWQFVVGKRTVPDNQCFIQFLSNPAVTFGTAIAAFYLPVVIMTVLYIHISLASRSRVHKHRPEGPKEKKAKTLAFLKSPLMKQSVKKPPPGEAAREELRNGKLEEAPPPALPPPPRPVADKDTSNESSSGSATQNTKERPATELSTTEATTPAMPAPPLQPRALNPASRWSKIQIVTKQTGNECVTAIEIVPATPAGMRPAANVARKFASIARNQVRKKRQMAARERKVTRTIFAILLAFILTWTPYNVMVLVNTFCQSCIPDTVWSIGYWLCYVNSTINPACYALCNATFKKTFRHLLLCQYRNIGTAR
CHRM5 antagonist – antagonists of human muscarinic M5 receptor (CHRM5). CHO-hM5 cells, Fluo-8 calcium fluorescence, ACh EC80. P08912. AID 624040. inhibition, % at 3 µM. hit rate 0.59% among 360,000;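 active = inhibition above a per-plate cutoff, the mean of that plate's test compounds plus 3 SD, cut at about 27% in these data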;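 also: 0% = acetylcholine EC80 with DMSO and 100% = DMSO without agonist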
M5 PAM – potentiates acetylcholine response at human M5 receptor. activation, % at 3 µM. CHO-K1 hM5, Fluo-8 calcium, ACh EC20 PAM; 0% = ACh EC20, 100% = ACh EC100. hit rate 0.3% among 360,000;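 active = activation above the run cutoff, the mean activation of all test compounds plus 3 SD, cut at about 18% in these data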
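Replicates: One well per compound, no replicates | System: Human M5 receptor in CHO-K1 cells | Benchmarks: Low control EC20 acetylcholine (0%), high control EC100 acetylcholine (100%) | Probe or stimulus: Acetylcholine, EC20 level | Times: Fluo-8 loading 80 min at 37 °C plus 30 min room temperature | Signal: Intracellular calcium via Fluo-8 fluorescence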
CHRM4 agonist – agonists of human muscarinic M4 receptor (CHRM4) | P08173 | CHO-K1 hM4/Gqi5, Fluo-8 calcium fluorescence; vehicle 0%, full acetylcholine response 100% | activation, % at 3 µM | hit rate 0.14% among 360,000;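 active = activation above the run mean over all test wells plus 3 SD, cut at about 32% in these data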;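 also: peak over basal fluorescence ratio per well then scaled between controls; 0% = DMSO wells and 100% = acetylcholine at EC100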
CHRM4 PAM – CHRM4 positive allosteric modulation | P08173 | activation, % at 3 µM | hit rate 0.4% among 360,000 | CHO-K1 hM4/Gqi5, Fluo-8 calcium fluorescence, ACh EC20; 0% = ACh EC20, 100% = maximal ACh;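 active = activation above its plate's cutoff, the mean activation of sample wells plus 3 SD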
CHRM5 agonist – CHRM5 agonism in calcium assay. P08912. CHO-K1 hM5 cells, Fluo-8 calcium fluorescence; 0% DMSO wells, 100% maximal acetylcholine response. activation, % at 3 µM. hit rate 0.19% among 360,000;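 active = activation above the run's mean over test compounds plus 3 SD, cut at about 23% in these data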;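 also: signal is peak over basal fluorescence ratio across the kinetic read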
* marks the source's active call; other numbers are inactive results; ! = a repeat was not active. This is a sample that favours compounds with a hit; in the whole collection about 1.9% have one here.

SMILES	CHRM4 antagonist	CHRM5 antagonist	M5 PAM	CHRM4 agonist	CHRM4 PAM	CHRM5 agonist
CCN(CC)C(=O)C1=C(C)N(CCCN2CCCC2=O)C(=O)C(CC(=O)NCCN2CCOCC2)C1 (centres undefined)	3.2	-2.5	-3.4	0.8	-3.9	2.1
CCc1nc2ccc(C(=O)N(CC)CCN(C)C)cn2c1N(C)CCCc1ccccc1	27.0*	3.7	-10.7	1.2	-14.7	-2.2
COc1ccc(C(C)(O)c2nc(-c3ccc(OC)c(OC)c3)cs2)cc1 (centres undefined)	-16.6	3.0	3.3	1.0	24.9*	-0.3
CCN(CC1CCCO1)C(=O)CCc1nnc(CCc2ccccc2)o1 (centres undefined)	-25.1	-0.3	-4.7	0.7	4.9	-1.4
CC(=O)c1ccc(NS(=O)(=O)c2cccc(C(=O)Nc3ccccc3C(=O)O)c2)cc1	-21.0	-6.8	11.3	-1.4	13.8*	5.5
COc1ccc(C(=O)C=Cc2ccc3c(c2)OCO3)cc1OC	9.1	1.4	0.2	3.5	-6.6	-0.3
CN1C(=O)C(=O)/C(=C(/O)c2ccc(Br)cc2)C1c1ccccc1F (centres undefined)	-6.3	17.6	-5.9	0.2	-0.7	-1.5
COc1ccc(-c2ccc(C(=O)NCc3ccc(F)c(F)c3)c3occc23)c(C)c1	9.8	3.6	-9.9	4.6	-3.1	-1.8
Cc1ccc(O)c(C2=NNC(c3ccc(Cl)cc3)C2)c1 (centres undefined)	2.5	51.1*	20.6*	7.8	1.1	14.0
CCN(CC)C(=O)COc1ccc(N(C)S(=O)(=O)c2ccc(NC(C)=O)cc2)cc1	7.2	4.4	-1.2	2.0	8.2	-0.5
O=c1[nH]cnc2c1C(c1ccccc1[N+](=O)[O-])c1c(nc[nH]c1=O)O2	-0.2	-13.5	20.9*	0.8	12.7	0.5
N#CCCn1cc(/C=N/O)c(-c2ccccc2)n1	2.0	-8.0	9.5	0.7	19.2	2.0
CCOc1ccc(-c2cc(C(=O)N3CCN(c4ccccn4)CC3)c3ccccc3n2)cc1	8.7	-0.8	0.6	7.2	-3.6	1.2
CCOc1ccc(CN(C)C(=O)CN2C(=O)NC(c3ccccc3)(c3ccccc3)C2=O)cc1	-7.3	-4.5	2.3	2.5	12.6	-3.9
Cc1nc(N)c(C#N)c(-c2cccnc2)c1C	-16.0	-16.3	26.2*	0.3	5.2	-3.8
COc1ccccc1NC(=O)N1CCN(C(=O)c2ccco2)CC1	-0.8	-9.2	10.9	0.9	0.3	-4.0
COc1ccc(OC)c(CN2C(=O)CSCC2(C)C(=O)NC(C)C)c1 (centres undefined)	2.0	0.5	7.0	1.8	6.9	1.2
O=C(Cc1ccc(F)cc1)Nc1ccc(Cl)cn1	16.9	30.2*	49.1*	5.3	14.8*	0.1
O=C(OCC(=O)N(C1CCCCC1)C1CCCCC1)c1ccc(Cl)nc1	-6.8	-12.5	6.0	0.5	20.4	3.6
CCn1c(SCC(=O)NC2=NCCS2)nnc1C(C)NC(=O)c1ccc(Cl)cc1 (centres undefined)	10.4	13.4	-3.1	2.0	-0.3	-4.7
CC(C)(C#CC(O)(c1ccccc1)c1ccccc1)N1CCCCC1	47.0*	41.8*	-29.6	0.9	-16.3	-19.2
CN(C)CCNc1ccc(Cl)cc1[N+](=O)[O-]	8.6	30.3*	-18.5	1.0	-12.9	-9.6
CC(C)(C)S(=O)N1Cc2cc(CO)cc(CCO)c2[C@@H]1CCO (some centres undefined)	-5.5	-2.4	5.8	0.2	0.9	-1.0
CCCCNc1c(-c2ccc(OC)c(SC(C)CC)c2)nc2ccc(C)cn12 (centres undefined)	31.1*!	13.8	-29.7	16.1	-3.9	1.3
CCCC(=O)N1CCCC1(C)C(=O)Nc1ccc2cn[nH]c2c1 (centres undefined)	-5.0	16.4	-4.0	-0.2	-6.7	1.0
COc1ccc(C(=O)c2coc3ccc(OC(C)=O)cc23)cc1	5.4	29.2*	-10.3	2.6	-7.5	-4.3
CN(C)CCCNC(=S)NCC(c1ccc(Cl)cc1Cl)c1c[nH]c2ccccc12 (centres undefined)	28.8*	6.6	3.2	15.6	-10.8	-5.1
C=CCSc1nnc(NC(=O)CN2C(=O)NC3(CCCC3)C2=O)s1	-16.7	8.3	0.9	0.4	17.7*	-6.4
